The values that follow come from ChEMBL document CHEMBL4513216, “Probing the Open Global Health Chemical Diversity Library for Multistage-Active Starting Points for Next-Generation Antimalarials” (ACS Infect Dis, 2020).

SMILES strings stand for the structures.

The data set can be described thus: Toxicity liver stage against HepG2, at 10uM. In kind it is cell-based. Particulars: human, HepG2-A16-CD81EGFP cells; read-out: INHIBITION
Set-up: test concentration 10 uM, cell line HepG2-A16-CD81EGFP. Put shortly: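 Uninfected HepG2-A16-CD81EGFP cells, 3 × 10^3 per well, 1536-well, plated on prespotted compound at 10 μM final, parasite-free screening media added to match infected plates; puromycin 10 μM positive, DMSO 0.5% negative; run in parallel with 48 h PbLuc assay at 37 °C, 5% CO2; viability by CellTiter-Glo luminescence, normalized to controls.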
As to `CCOC(=O)N(C)CC(=O)NCCc1coc(-c2ccc(C)cc2)n1`, the cytotoxicity at 10 µM was -13.9%.
For `c1cc(-c2ccc3c(c2)C2(CC3)CCN(c3nncs3)CC2)ccn1` the value was 1.13%; for `CN(C)C(=O)CN1C[C@H]2CCN(C(=O)c3ccccc3)CC[C@H]2S1(=O)=O`, 9.1%.
Turning to `Cc1ccccc1-n1nc(C)c(CN(C)C(C)Cc2ccccn2)c1C` (configuration not stated), the cytotoxicity at 10 µM is 0.58%.
As for `O=C(c1c(O)cc(F)cc1F)N1CCc2cnccc21`, the cytotoxicity at 10 µM was -4.18%.
`N#Cc1cccc(N2CCCC3(C2)CN(c2ncc(F)cn2)CCO3)n1` (configuration not stated): the cytotoxicity at 10 µM is 22.3%.
Under `CCOCCN1CCN(CCC(=O)N2CCCCC2)CC1C` (configuration not stated) stands -5.99%; under `Cc1ncncc1C(=O)NCCn1nc2ccccn2c1=O`, -6.89%.
For the compound `CN1CC[C@H](N(C)Cc2ccccc2)C[C@H](O)C1`, the cytotoxicity at 10 µM was -0.895%.
On to `CC(C)CCc1nc(CNCC2CN(C)CCO2)cs1` (configuration not stated), for which the cytotoxicity at 10 µM is -15.2%.
As to `CN(CCO)Cc1nnc(C2CCN(C(=O)C3CCOCC3)CC2)n1C`, the cytotoxicity at 10 µM is 2.01%.
Consider `Cc1csc2ncc(-c3ccnc(N4CCN(C)CC4)n3)c(=O)n12`, for which the cytotoxicity at 10 µM worked out at 9.43%.
As to `CC(=O)N1CCC(c2nccnc2Nc2cnccn2)CC1`, the cytotoxicity at 10 µM came to 4.51%.
With `Cc1nc2n(n1)CC(NCC(=O)NCCCOC(C)C)CC2` (configuration not stated), the cytotoxicity at 10 µM was -5.03%.
Under `COc1ccc(C)cc1CN(C)CC(N)=O` stands -0.691%; under `Cc1nnc(N2CCO[C@H]3[C@@H](OCc4ccccn4)CC[C@@H]32)s1`, 12.2%.
Turning to `CSCc1cc(F)ccc1CNCc1ncc[nH]1`, the cytotoxicity at 10 µM is 11.5%.
As to `CCOc1cccc(C(=O)Nc2ccn(CC)n2)c1`, the cytotoxicity at 10 µM turned out to be 8.19%.
Consider `CC(c1ccccc1)n1c(SCC(=O)O)nnc1-c1ccccc1Cl` (configuration not stated), for which the cytotoxicity at 10 µM came out at 1.31%.
As for `Cc1c(Cl)cccc1OCC(=O)NC1(C#N)CCSC1` (configuration not stated), the cytotoxicity at 10 µM came to 37.8%.
As to `Cn1cc(CN2CC[C@H](O)[C@@H]2Cc2ccccc2)cn1`, the cytotoxicity at 10 µM is -73%.
Take `NC(=O)COc1ccc(CNCc2cc(F)cc(F)c2)cc1`: the cytotoxicity at 10 µM was -7.85%.
Consider `CN1CC2(CCN(C(=O)c3ccc4c(=O)n(C)cnc4c3)C2)OC1=O` (configuration not stated), for which the cytotoxicity at 10 µM is 2.41%.
Turning to `CN(C)CCn1ccc(NC(=O)NC(C)(C)c2nccs2)n1`, the cytotoxicity at 10 µM was 3.92%.
For `CN(C)C(=O)N1CCC2(CCC(C(=O)N3CCCC3)O2)CC1` (configuration not stated), the cytotoxicity at 10 µM is -0.125%.
For `CNc1nc2c(c(C(=O)N3CCCC3)n1)CN(Cc1cc(C)no1)CC2` the value was -103%.
For `CCOc1ccc(C(C)Nc2ncnc3c2CCNC3)cc1OCC` (configuration not stated), the cytotoxicity at 10 µM is -8.81%.
Turning to `COc1cccc(CNC(=O)Nc2ccc3[nH]nnc3c2)c1OC`, the cytotoxicity at 10 µM worked out at 3.2%.
Turning to `COc1cccc(-c2noc(-c3ccc(N4CC(N)C4)nc3)n2)c1OC`, the cytotoxicity at 10 µM was -4.8%.
`CC(C)NC(=O)C[C@@H]1CCNC[C@@H]1Cc1cc(-c2ccccn2)on1`: the cytotoxicity at 10 µM is -3.15%.
With `CC1CN(c2ccc(C#N)cn2)CCN1c1ccc2nncn2n1` (configuration not stated), the cytotoxicity at 10 µM came to 1.42%.
As for `CCc1cc(NCCN2CCNC2=O)n2nccc2n1`, the cytotoxicity at 10 µM was -3.04%.
On to `CSc1ccc(C2CC(=O)Nc3c2c(=O)[nH]n3C(C)C)cc1` (configuration not stated), for which the cytotoxicity at 10 µM stood at 6.71%.
For `CC(=O)N1CCc2nc3sc(C(N)=O)c(N)c3c(C(F)(F)F)c2C1` the value was 6.28%; for `Cc1nc(C(C)C)ncc1C(=O)N1CCCC(N2CCCC2)C1` (configuration not stated), -20.1%.
Turning to `CN(C)c1cc(CNC(=O)c2c(F)cccc2F)ccn1`, the cytotoxicity at 10 µM is -18.1%.
For `O=C(NCCc1cccnc1)c1cn(CCN2CCNCC2)nn1` the value was -7.82%; for `CCN1C[C@H]2CCN(C(=O)NC)CC[C@H]2S1(=O)=O`, 4%.
For the compound `CCOc1cc(C)nc(N2CCN(Cc3nccn3CC)CC2)n1`, the cytotoxicity at 10 µM is -3.81%.
Consider `Cc1noc(NCc2cn(C)nc2-c2cccnc2)n1`, for which the cytotoxicity at 10 µM worked out at 6.87%.
With `CN(C)S(=O)(=O)N1CCC2(CC1)CC(Oc1ccccn1)CO2` (configuration not stated), the cytotoxicity at 10 µM was -133%.
As for `COCC(=O)NCc1cc2n(n1)CCCN(CCCC1CCCC1)C2`, the cytotoxicity at 10 µM is -5.01%.
For `COc1ccc(C(=O)N2CCC(Nc3ccc(C)nn3)CC2)cc1`, the cytotoxicity at 10 µM was -8.51%.
For `CN(C)C(=O)C1CCCN(C(=O)c2ccccc2-n2cc(CN)cn2)C1` (configuration not stated) the value was 11.6%.
Regarding `COc1ccccc1C1(C(=O)NCCN2CCCCC2)CCOCC1`, the cytotoxicity at 10 µM is -10.3%.
Under `Cc1cc(C)nc(CN2CCOC(c3ccc(Cl)cc3)C2)n1` (configuration not stated) stands -2.43%; under `Cc1cnc(CC2COCCN(C(=O)CN3CCOCC3)C2)cn1` (configuration not stated), 9.07%; under `CN(C)c1ncc(-c2cc(C(=O)N3CCCC3)n(CC3CC3)c2)cn1`, -0.376%.
On to `CN1CCN(Cc2cccnc2)C2(CCN(C3CCOCC3)C2)C1=O` (configuration not stated), for which the cytotoxicity at 10 µM is -5.87%.
As for `Cc1ccc(N2CC[C@@H]3O[C@@H](c4ccncn4)C[C@H]3C2)nn1`, the cytotoxicity at 10 µM amounted to 10.8%.
With `COc1cccc(-c2noc(-c3ccc(NCCCN)nc3)n2)c1OC`, the cytotoxicity at 10 µM is -1.43%.
On to `CC(NC(N)=O)C(=O)N(C)Cc1cccc(C(F)(F)F)c1` (configuration not stated), for which the cytotoxicity at 10 µM is -5.14%.
Under `O=C(CCc1nc(Cl)n[nH]1)N1C[C@@H](CN2CCCCC2)[C@@H](CO)C1` stands -0.104%.
Take `COCCC1COC2(CCN(C(C)=O)CC2)C1` (configuration not stated): the cytotoxicity at 10 µM turned out to be 8.19%.
`Cc1n[nH]c(C2CN(C(=O)CCc3cscn3)CCO2)n1` (configuration not stated): the cytotoxicity at 10 µM is -4.34%.
In the case of `O=C(c1cnccn1)N1CCCC2(CCN(c3ccccn3)C2)C1` (configuration not stated), the cytotoxicity at 10 µM is 5.77%.
On to `O=C(c1cc(C2CC2)[nH]n1)N1CCCC(n2cncn2)C1` (configuration not stated), for which the cytotoxicity at 10 µM is -6%.
`CCOc1ccc(C2CCCN2Cc2nnnn2C2CC2)cc1` (configuration not stated): the cytotoxicity at 10 µM is 6.26%.
As to `Cc1ncc(C(=O)NCCNc2ncccn2)s1`, the cytotoxicity at 10 µM worked out at 3.79%.
Take `CC(=O)c1ccc(N2CCCC(CO)(Cc3ccccc3F)C2)nc1` (configuration not stated): the cytotoxicity at 10 µM came out at 8.59%.
For `CCS(=O)(=O)N1CCc2ccc(NC(=O)NC(C)(C)C)cc21`, the cytotoxicity at 10 µM is -6.69%.
For the compound `CC(c1ccccc1F)N(CC(N)=O)C1CC1` (configuration not stated), the cytotoxicity at 10 µM is -46.3%.
For `O=C(CSC1CCc2ccccc2NC1=O)NCCO` (configuration not stated), the cytotoxicity at 10 µM is 5.52%.
For `CCS(=O)(=O)N1CCc2nc(C3CCN(C(=O)C4CC4)C3)nc(O)c2C1` (configuration not stated) the value was -25.9%; for `CCN1CCCC(c2nc(O)c3cc(C)ccc3n2)C1` (configuration not stated), 8.02%; for `Cc1cc(F)cc2c(N3CCS(=O)(=O)CC3)c(C#N)cnc12`, -16.7%.
Turning to `CC1=N[C@@]2(CC[C@@H]3CN(C(=O)NCC(C)C)C[C@@H]32)C(=O)N1C`, the cytotoxicity at 10 µM was determined as 5.01%.
Under `CC(=O)N1CC[C@@H]2O[C@@H](COCC(=O)N3CCCC3)CC[C@@H]21` stands -7.73%; under `Cc1ccc(CN[C@@H]2COC[C@H]2c2ccc(F)cc2)cc1C`, 9.07%; under `Cc1cc(NCc2ccc(S(N)(=O)=O)cc2)nc(C)n1`, -2.08%.
Turning to `CCN(CC)c1ccc(CNC(=O)C2(C)CCOCC2)cc1F`, the cytotoxicity at 10 µM is -4.08%.
Regarding `Cc1oc(-c2cccc(F)c2F)nc1CN(CCO)C(C)C`, the cytotoxicity at 10 µM is -15.2%.
As to `O=c1ccc(-c2cccs2)nn1CN1CCN(Cc2ccccc2)CC1`, the cytotoxicity at 10 µM was -3.73%.
On to `O=C(c1cnco1)N1CCC(Cc2cccc3ncccc23)CC1`, for which the cytotoxicity at 10 µM worked out at 6.79%.
Turning to `O=C(c1cccc(Cl)c1)N1CCCn2c(CN3CCCCC3)nnc2C1`, the cytotoxicity at 10 µM stood at 4.01%.
Turning to `Cc1ncsc1CN1CC[C@H](O)[C@@H](n2cnc3c(N)ncnc32)CC1`, the cytotoxicity at 10 µM was -10.8%.
For `CNc1cc2c(nn1)CCN(C(=O)c1ccccc1-n1cccn1)C2` the value was 1.91%.
Under `CC(C)c1cc(NCC2(Cn3cccn3)CC2)nc(N)n1` stands 3.19%; under `O=S(=O)(NCCC(O)c1cccs1)c1c(F)cccc1F` (configuration not stated), -0.00815%; under `CN(C)c1ccnc(-c2ccnc3c2ccn3C)n1`, 20.2%.
For the compound `O=C1N(Cc2ccc(F)c(F)c2)CCCC12CCN(C1CCSCC1)C2` (configuration not stated), the cytotoxicity at 10 µM was -19.1%.
In the case of `Cc1nc(CNC(=O)N(Cc2ccccc2)CC(C)(C)O)oc1C`, the cytotoxicity at 10 µM is -2.28%.
For `COCc1c(C(=O)N2CCCC(C(=O)c3nccn3C)C2)noc1C` (configuration not stated), the cytotoxicity at 10 µM was 15.8%.
For `Cc1nc(O)cc(CN2CC=C(c3cnn(C(C)(C)C)c3)CC2)n1` the value was -7.17%.
In the case of `Cc1ccc(-n2cc(CN3CCOCC(CN(C)C)C3)cn2)cc1C` (configuration not stated), the cytotoxicity at 10 µM was -19.8%.
Under `c1coc(CN2CCC3(CCOCC3COCC3CC3)CC2)c1` (configuration not stated) stands 2.79%; under `CN(Cc1noc(-c2ccccc2)n1)C(=O)CSc1nnc(N)s1`, 0.712%; under `COCCN(CCOC)C(=O)c1cnn(C)c1C`, -149%.
Turning to `O=S1(=O)CCC(n2cc(CNc3ccccc3Br)cn2)C1` (configuration not stated), the cytotoxicity at 10 µM was -4.9%.
Under `CN1CCC(CN(C)S(=O)(=O)CC2CCCCC2)CC1` stands 0.304%; under `COc1ccc(C(=O)Nc2cc(CC(C)C)nn2C)cc1`, -10.6%.
Turning to `Cc1cc(-c2nn(C)c(Cl)c2CN2CCOCC2CC(=O)O)no1` (configuration not stated), the cytotoxicity at 10 µM is -12.2%.
On to `CCC(=O)N1CCCCC1c1nc(O)c2c(n1)CN(C(C)=O)CC2` (configuration not stated), for which the cytotoxicity at 10 µM came to 0.525%.
Take `CC(C)N1CCC(CC(=O)N(C)C(C)c2cncs2)CC1` (configuration not stated): the cytotoxicity at 10 µM was 3.65%.
Consider `CC(=O)Nc1nc(C)c(S(=O)(=O)NCCc2ccccn2)s1`, for which the cytotoxicity at 10 µM is -5%.
With `CCc1cc(NCCNC(C)=O)nc(N2CCCC2)n1`, the cytotoxicity at 10 µM is -6.77%.
Take `CC1=C(CCN2CC[C@@H](N3CCC(O)CC3)[C@H](O)C2)C(C)(C)CCC1`: the cytotoxicity at 10 µM was -4.42%.
